According to ChEMBL document CHEMBL1154352, “Toll-like receptor 7 selective synthetic oligoribonucleotide agonists: synthesis and structure-activity relationship studies” (J Med Chem, 2009):
The source made the active and inactive calls. No cut-off for these calls is given here.

What was measured:
PBMC [1] = test: Immunomodulatory activity in human PBMC assessed as induction of IFN-alpha at 100 ug/ml after 24 hrs
[2] = target: T1, Toll-like receptor 7 (Homo sapiens) (UniProt Q9NYK1); test: Activation of human TLR7 expressed in HEK293XL assessed as fold induction of NF-kappaB activity at 50 ug/ml after 18 hrs by reporter gene assay relative to control
T1 sequence (whole entry): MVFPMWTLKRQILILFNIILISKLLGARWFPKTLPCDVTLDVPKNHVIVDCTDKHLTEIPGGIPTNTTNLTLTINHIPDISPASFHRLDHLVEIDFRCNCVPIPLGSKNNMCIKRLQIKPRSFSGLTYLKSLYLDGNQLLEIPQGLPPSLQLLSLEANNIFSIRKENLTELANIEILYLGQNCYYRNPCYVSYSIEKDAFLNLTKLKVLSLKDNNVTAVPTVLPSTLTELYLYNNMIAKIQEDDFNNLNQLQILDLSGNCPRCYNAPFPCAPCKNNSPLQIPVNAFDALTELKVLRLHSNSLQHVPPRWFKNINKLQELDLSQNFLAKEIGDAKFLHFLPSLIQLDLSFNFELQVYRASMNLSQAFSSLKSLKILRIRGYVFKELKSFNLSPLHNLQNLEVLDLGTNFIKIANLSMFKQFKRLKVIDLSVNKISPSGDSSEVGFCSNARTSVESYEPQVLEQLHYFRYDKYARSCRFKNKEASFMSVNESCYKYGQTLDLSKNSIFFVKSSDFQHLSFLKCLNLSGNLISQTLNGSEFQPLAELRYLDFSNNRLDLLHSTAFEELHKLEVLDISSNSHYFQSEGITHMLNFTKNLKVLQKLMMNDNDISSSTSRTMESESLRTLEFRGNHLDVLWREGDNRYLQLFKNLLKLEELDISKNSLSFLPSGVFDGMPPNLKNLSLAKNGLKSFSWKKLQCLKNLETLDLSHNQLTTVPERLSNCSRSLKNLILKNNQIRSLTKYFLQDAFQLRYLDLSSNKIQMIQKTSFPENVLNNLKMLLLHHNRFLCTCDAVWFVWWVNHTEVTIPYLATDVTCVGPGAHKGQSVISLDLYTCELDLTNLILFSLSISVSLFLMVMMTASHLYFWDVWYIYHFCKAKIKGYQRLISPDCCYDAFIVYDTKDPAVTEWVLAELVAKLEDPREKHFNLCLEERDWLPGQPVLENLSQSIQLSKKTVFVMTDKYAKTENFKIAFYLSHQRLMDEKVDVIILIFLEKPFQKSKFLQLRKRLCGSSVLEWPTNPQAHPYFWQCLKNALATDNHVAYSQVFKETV
How it was run: (§1)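 HEK293 cells stably expressing human TLR7 or TLR8, transiently transfected with SEAP reporter plasmid; medium replaced, SIMRA compounds added, 18 h incubation. Supernatant SEAP measured by QuantiBlue; expressed as fold increase in NF-κB activity over PBS control. Tabulated data at 50 μg/mL, representative of three independent experiments.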

[3] = target: T2, Toll-like receptor 8 (Homo sapiens) (UniProt Q9NR97); test: Activation of human TLR8 expressed in HEK293XL assessed as fold induction of NF-kappaB activity at 50 ug/ml after 18 hrs by reporter gene assay relative to control
T2 sequence (whole entry): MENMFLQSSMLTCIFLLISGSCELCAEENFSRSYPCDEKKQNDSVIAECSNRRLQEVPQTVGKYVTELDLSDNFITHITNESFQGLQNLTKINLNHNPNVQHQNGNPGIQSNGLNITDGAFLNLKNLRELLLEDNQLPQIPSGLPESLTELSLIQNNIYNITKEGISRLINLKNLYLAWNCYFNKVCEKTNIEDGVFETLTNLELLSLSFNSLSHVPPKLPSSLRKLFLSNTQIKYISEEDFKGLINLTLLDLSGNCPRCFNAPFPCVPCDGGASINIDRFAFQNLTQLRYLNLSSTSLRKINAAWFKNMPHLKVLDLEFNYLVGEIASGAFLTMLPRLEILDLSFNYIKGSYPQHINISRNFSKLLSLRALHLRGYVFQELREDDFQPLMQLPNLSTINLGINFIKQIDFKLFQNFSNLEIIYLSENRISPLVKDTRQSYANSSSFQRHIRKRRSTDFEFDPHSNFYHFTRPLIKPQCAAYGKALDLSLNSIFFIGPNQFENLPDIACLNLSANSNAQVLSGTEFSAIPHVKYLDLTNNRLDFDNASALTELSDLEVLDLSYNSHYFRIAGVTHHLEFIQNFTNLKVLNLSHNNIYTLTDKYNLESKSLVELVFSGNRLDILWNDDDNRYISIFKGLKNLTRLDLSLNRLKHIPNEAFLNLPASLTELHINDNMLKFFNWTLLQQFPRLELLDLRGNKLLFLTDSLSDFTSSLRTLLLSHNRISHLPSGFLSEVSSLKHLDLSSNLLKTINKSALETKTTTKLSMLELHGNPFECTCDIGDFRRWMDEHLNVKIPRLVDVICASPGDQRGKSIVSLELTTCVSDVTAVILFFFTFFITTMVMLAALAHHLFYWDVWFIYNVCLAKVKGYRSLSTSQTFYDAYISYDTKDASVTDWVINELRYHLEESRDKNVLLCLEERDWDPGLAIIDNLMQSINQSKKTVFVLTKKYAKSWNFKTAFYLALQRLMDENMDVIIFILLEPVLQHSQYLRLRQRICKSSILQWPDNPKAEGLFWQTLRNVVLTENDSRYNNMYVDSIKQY
How it was run: as §1

PBMC [4] = test: Immunomodulatory activity in human PBMC assessed as induction of TNFalpha at 100 ug/ml after 24 hrs; type: functional, cell-based
How it was run: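 Human PBMCs plated at 5 × 10^6 cells/mL; compounds dissolved in PBS added at various concentrations, 37 °C for 24 h. Supernatant cytokines/chemokines quantified with human Luminex multiplex kit.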

[5] = target: Toll-like receptor 3 (Homo sapiens) (UniProt O15455); test: Activation of human TLR3 expressed in HEK293 assessed as induction of NF-kappaB activity reporter gene assay; type: cell-based
Splenocyte = test: Immunomodulatory activity in C57BL/6 mouse splenocytes bearing TLR7 receptor assessed as IL12 release at 100 ug/ml after 24 hrs by ELISA; type: functional, cell-based
How it was run: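 C57BL/6 splenocytes in RPMI 1640 with 10% FBS, penicillin/streptomycin, 2 mM L-glutamine, plated at 5 × 10^6 cells/mL; compounds in PBS added, 37 °C for 24 h. Supernatant IL-12 and IL-6 by ELISA; representative of three independent experiments.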

Sequence of Toll-like receptor 3 (Homo sapiens) (O15455 whole entry): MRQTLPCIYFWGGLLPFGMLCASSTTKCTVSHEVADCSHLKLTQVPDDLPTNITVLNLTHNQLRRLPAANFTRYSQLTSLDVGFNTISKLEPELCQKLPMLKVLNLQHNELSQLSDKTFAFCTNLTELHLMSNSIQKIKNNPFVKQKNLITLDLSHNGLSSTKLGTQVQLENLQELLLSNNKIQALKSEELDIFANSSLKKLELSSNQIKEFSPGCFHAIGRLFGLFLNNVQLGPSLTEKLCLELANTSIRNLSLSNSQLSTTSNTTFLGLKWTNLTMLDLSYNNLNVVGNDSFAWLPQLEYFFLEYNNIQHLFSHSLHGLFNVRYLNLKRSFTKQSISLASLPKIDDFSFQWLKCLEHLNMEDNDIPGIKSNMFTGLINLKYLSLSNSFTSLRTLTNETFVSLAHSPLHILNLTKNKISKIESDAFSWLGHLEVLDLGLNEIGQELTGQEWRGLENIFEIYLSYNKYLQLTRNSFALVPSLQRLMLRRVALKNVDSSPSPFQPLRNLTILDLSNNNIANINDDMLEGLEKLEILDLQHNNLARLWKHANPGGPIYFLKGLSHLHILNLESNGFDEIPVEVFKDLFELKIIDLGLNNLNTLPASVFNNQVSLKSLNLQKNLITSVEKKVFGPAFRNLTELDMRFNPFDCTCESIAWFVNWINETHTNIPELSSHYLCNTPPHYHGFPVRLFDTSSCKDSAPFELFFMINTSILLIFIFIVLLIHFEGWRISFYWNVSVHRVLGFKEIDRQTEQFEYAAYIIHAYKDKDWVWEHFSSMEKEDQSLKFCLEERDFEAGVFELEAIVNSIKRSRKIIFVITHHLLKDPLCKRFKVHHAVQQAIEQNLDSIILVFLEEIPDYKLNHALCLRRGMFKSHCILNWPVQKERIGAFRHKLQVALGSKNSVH

Molecule Nc1ccn([C@@H]2O[C@H](COP(=O)(S)O[C@H]3[C@@H](O)[C@H](n4cnc5c(N)ncnc54)O[C@@H]3COP(=O)(S)O[C@H]3[C@@H](O)[C@H](n4cnc5c(N)ncnc54)O[C@@H]3CO)[C@@H](OP(=O)(S)OC[C@H]3O[C@@H](n4ccc(=O)[nH]c4=O)[C@H](O)[C@@H]3OP(=O)(S)OC[C@H]3O[C@@H](n4ccc5c(=O)[nH]c(N)nc54)[C@H](O)[C@@H]3OP(=O)(S)OC[C@H]3O[C@@H](n4cnc5c(N)ncnc54)[C@H](O)[C@@H]3OP(=O)(S)OC[C@H]3O[C@@H](n4cnc5c(N)ncnc54)[C@H](O)[C@@H]3OP(=O)(S)OC[C@H]3O[C@@H](n4ccc5c(=O)[nH]c(N)nc54)[C@H](O)[C@@H]3OP(=O)(S)OC[C@H]3O[C@@H](n4ccc(N)nc4=O)[C@H](O)[C@@H]3OP(=O)(S)OC[C@H]3O[C@@H](n4ccc(=O)[nH]c4=O)[C@H](O)[C@@H]3OP(=O)(S)OC[C@H]3O[C@@H](n4ccc5c(=O)[nH]c(N)nc54)[C@H](O)[C@@H]3OP(=O)(S)OCC(O)COP(=O)(S)O[C@H]3[C@@H](O)[C@H](n4ccc5c(=O)[nH]c(N)nc54)O[C@@H]3COP(=O)(S)O[C@H]3[C@@H](O)[C@H](n4ccc(=O)[nH]c4=O)O[C@@H]3COP(=O)(S)O[C@H]3[C@@H](O)[C@H](n4ccc(N)nc4=O)O[C@@H]3COP(=O)(S)O[C@H]3[C@@H](O)[C@H](n4ccc5c(=O)[nH]c(N)nc54)O[C@@H]3COP(=O)(S)O[C@H]3[C@@H](O)[C@H](n4cnc5c(N)ncnc54)O[C@@H]3COP(=O)(S)O[C@H]3[C@@H](O)[C@H](n4cnc5c(N)ncnc54)O[C@@H]3COP(=O)(S)O[C@H]3[C@@H](O)[C@H](n4ccc5c(=O)[nH]c(N)nc54)O[C@@H]3COP(=O)(S)O[C@H]3[C@@H](O)[C@H](n4ccc(=O)[nH]c4=O)O[C@@H]3COP(=O)(S)O[C@H]3[C@@H](O)[C@H](n4ccc(N)nc4=O)O[C@@H]3COP(=O)(S)O[C@H]3[C@@H](O)[C@H](n4cnc5c(N)ncnc54)O[C@@H]3COP(=O)(S)O[C@H]3[C@@H](O)[C@H](n4cnc5c(N)ncnc54)O[C@@H]3CO)[C@H]2O)c(=O)n1 (stereo partly specified) has an IFN-alpha (PBMC [1]) of 28.7 pg/mL, a fold change (FC) [2] of 18.4 and a fold change (FC) [3] of 0.6. For the same molecule, the Activity (PBMC [4]) was 3.5 pg/mL, the Activity [5] was “inactive” and the Activity (Splenocyte) was “Active”.
